The inhibition is the drop in the measured response relative to a control, in per cent. One may read the Inhibition as the relative decrease from the control value, in per cent. Low values mean a response near the control, high ones a response far below the control.

Each structure is given as a SMILES string.

Format in all cases: functional
Assay [1] in a line: Inhibition of CXCL8-induced cell migration in human PMN cells at 0.01 uM by chemotaxis assay. The essentials:
(§1)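 Human PMNs from normal-donor buffy coats (dextran sedimentation, hypotonic lysis; 95% purity, >95% viability). Cells at 1.5-3 × 10⁶/mL preincubated 15 min at 37 °C with vehicle or compound, then seeded in triplicate in the upper well of a 48-well micro-chemotaxis chamber. Lower well held CXCL8 1 nM or CXCL1 10 nM. Chamber ran 45 min at 37 °C in 5% CO₂; filters were fixed and stained, and five 100× fields per well were counted.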

A short description of assay [2]: Inhibition of CXCL1-induced cell migration in human PMN cells at 0.01 uM by chemotaxis assay. The method in brief:
as §1

The nature of assay [3]: Inhibition of CXCL1-induced cell migration human PMN cells at 0.1 uM chemotaxis assay. The method in brief: as §1
Assay [4] is described as follows: Inhibition of CXCL8-induced cell migration in human PMN cells at 1 nM chemotaxis assay. The method in brief: as §1

On to `CC(C(=O)O)c1cccc(C(C)c2ccccc2)c1` (stereo unspecified), for which the inhibition at 0.01 µM in assay [1] was 55%; in assay [2], 45%. `CC(C(=O)O)c1ccc(N2Cc3ccccc3C2=O)cc1` (stereo unspecified) [INDOPROFEN]: in assay [1], the inhibition at 0.01 µM was 50%. The same compound registered an Inhibition in assay [3] of 40%. Turning to `CC(C(=O)O)c1ccc(OS(C)(=O)=O)cc1` (stereo unspecified), in assay [1], the inhibition at 0.01 µM is 5%. With `CC(C(=O)O)c1ccc(NS(=O)(=O)C(C)C)cc1` (stereo unspecified), the inhibition at 0.01 µM in assay [1] was 44%. On to `C[C@@H](C(=O)NS(=O)(=O)c1ccccc1Cl)c1ccc(OS(=O)(=O)C(F)(F)F)cc1`, for which the inhibition at 0.01 µM in assay [1] amounted to 18%. `C[C@@H](C(=O)NC1CCCC1)c1ccc(OS(=O)(=O)C(F)(F)F)cc1`: the inhibition at 0.01 µM in assay [1] was determined as 0%. Same read-out and setting: for `C/C=C/c1ccc(C(C)C(=O)O)cc1` (stereo unspecified) the value was 11%.

As for `C[C@@H](C(=O)NC1CC1)c1ccc(OS(=O)(=O)C(F)(F)F)cc1`, in assay [1], the inhibition at 0.01 µM is -11%.

Regarding `CC(Cc1cccc(C(C)C(=O)O)c1)c1ccccc1` (stereo unspecified), the inhibition at 0.01 µM in assay [1] stood at 0%. On to `Cc1ccc(S(=O)(=O)Nc2ccc(C(C)C(=O)O)cc2)cc1` (stereo unspecified), for which the inhibition at 0.01 µM came out at 69% in assay [1] and 0% in assay [2]. On the same counts, the results for `Cc1ccc(S(=O)(=O)Oc2ccc(C(C)C(=O)O)cc2)cc1` (stereo unspecified) are 49% and 65%. On to `CC(C(=O)O)c1cccc(S(=O)(=O)c2ccccc2)c1` (stereo unspecified), for which the inhibition at 0.01 µM in assay [1] was found to be 9%. Consider `CC(C(=O)O)c1ccc(Cc2ccccc2)cc1` (stereo unspecified), for which the figures for the inhibition at 0.01 µM in assay [1] and in assay [2] were 1% and 35%, respectively. Regarding `CC(C(=O)O)c1ccc(C2CCCCC2)cc1` (stereo unspecified) [HEXAPROFEN], in assay [1], the inhibition at 0.01 µM turned out to be 10%.

As to `C[C@@H](C(=O)Nc1ccncc1)c1ccc(OS(=O)(=O)C(F)(F)F)cc1`, the inhibition at 0.01 µM in assay [1] was 11%. The same measure, in the same setting: for `C[C@@H](C(=O)NS(=O)(=O)C(F)(F)F)c1ccc(OS(=O)(=O)C(F)(F)F)cc1` the value was -4%.

For `CC(C(=O)O)c1ccc(CC2CC2)cc1` (stereo unspecified), the figures for the inhibition at 0.01 µM in assay [1] and in assay [2] were 24% and 30%, respectively. For the compound `C[C@@H](C(=O)O)c1cccc(C(=O)c2ccccc2)c1` [R-KETOPROFEN], the inhibition at 0.01 µM in assay [1] was found to be 64%; in assay [2], 61%. As for `CC(C)ONC(=O)[C@H](C)c1ccc(OS(=O)(=O)C(F)(F)F)cc1`, the inhibition at 0.01 µM was 50% in assay [1] and 40% in assay [2]. `C/C=C/c1cccc(C(C)C(=O)O)c1` (stereo unspecified): the inhibition at 0.01 µM in assay [1] is -1%. As for `C[C@@H](C(=O)Nc1nc(C(F)(F)F)cs1)c1ccc(OS(=O)(=O)C(F)(F)F)cc1`, the inhibition at 0.01 µM was determined as 64% in assay [1] and 60% in assay [2]. With `C[C@@H](C(=O)NCC1CC1)c1ccc(OS(=O)(=O)C(F)(F)F)cc1`, the inhibition at 0.01 µM in assay [1] turned out to be 12%. For `CNC(=O)[C@H](C)c1ccc(OS(=O)(=O)C(F)(F)F)cc1`, the inhibition at 0.01 µM in assay [1] was determined as 22%.

In the case of `C[C@@H](C(=O)NO)c1ccc(OS(=O)(=O)C(F)(F)F)cc1`, the inhibition at 0.01 µM turned out to be 48% in assay [1] and 50% in assay [2]. Take `C[C@@H](C(=O)Nc1ncco1)c1ccc(OS(=O)(=O)C(F)(F)F)cc1`: the inhibition at 0.01 µM in assay [1] worked out at 50%; in assay [2] it was 48%. On the same counts, the results for `CC(O)c1cccc(C(C)C(=O)O)c1` (stereo unspecified) are 43% and 40%. `CC(C(=O)O)c1cccc(Cc2ccccc2)c1` (stereo unspecified): the inhibition at 0.01 µM in assay [1] worked out at 10%. For the compound `CCC(O)c1cccc(C(C)C(=O)O)c1` (stereo unspecified), the results for the inhibition at 0.01 µM in assay [1] and in assay [2] were 57% and 40%, respectively. With `CC(C(=O)O)c1cccc(C(=O)c2nccs2)c1` (stereo unspecified), the inhibition at 0.01 µM came to 63% in assay [1] and 48% in assay [2]. `CC(C(=O)O)c1cccc(C(O)c2ccccc2)c1` (stereo unspecified) [2-{3-[HYDROXY(PHENYL)METHYL]PHENYL}PROPANOIC ACID]: the values for the inhibition at 0.01 µM in assay [1] and in assay [2] were 31% and 40%, respectively. In the case of `C[C@@H](C(=O)NS(=O)(=O)c1cccnc1)c1ccc(OS(=O)(=O)C(F)(F)F)cc1`, in assay [1], the inhibition at 0.01 µM came to 11%. For `C=C(c1ccccc1)c1cccc(C(C)C(=O)O)c1` (stereo unspecified), the inhibition at 0.01 µM came out at 47% in assay [1] and 2% in assay [2]. On to `CC(C)c1ccc(C(C)C(=O)O)cc1` (stereo unspecified), for which, in assay [1], the inhibition at 0.01 µM was determined as 15%. Consider `C[C@@H](C(=O)N(C)O)c1ccc(OS(=O)(=O)C(F)(F)F)cc1`, for which the inhibition at 0.01 µM in assay [1] is 48%; in assay [2], 47%. In the case of `CC(C(=O)O)c1ccc(NS(=O)(=O)c2ccccc2)cc1` (stereo unspecified), the figures for the inhibition at 0.01 µM in assay [1] and in assay [2] were 45% and 14%, respectively.

`CC(C(=O)O)c1cccc(C(=O)C2CCCC2)c1` (stereo unspecified): the inhibition at 0.01 µM was -5% in assay [1] and 2% in assay [2]. In turn, `CC(C)NC(=O)[C@H](C)c1ccc(OS(=O)(=O)C(F)(F)F)cc1` displayed an Inhibition in assay [4] of 50%. Besides, the inhibition at 0.01 µM in assay [2] worked out at 72%. As to `C[C@@H](C(=O)NS(C)(=O)=O)c1ccc(OS(=O)(=O)C(F)(F)F)cc1` [LADARIXIN], the inhibition at 0.01 µM in assay [1] was 60%; in assay [2], 61%. As for `CC(C(=O)O)c1ccc(NS(=O)(=O)c2ccccc2Cl)cc1` (stereo unspecified), the inhibition at 0.01 µM was -2% in assay [1] and 66% in assay [2].

As to `CCC(CC)c1cccc(C(C)C(=O)O)c1` (stereo unspecified), the inhibition at 0.01 µM in assay [1] came to 58%; in assay [2] it was 67%. Regarding `C[C@@H](C(=O)Nc1cccnc1)c1ccc(OS(=O)(=O)C(F)(F)F)cc1`, in assay [1], the inhibition at 0.01 µM was found to be 5%. Same read-out and setting: under `CC(C)Cc1cccc(C(C)C(=O)O)c1` (stereo unspecified) stands -10%; under `CC(C(=O)O)c1ccc(-c2cccs2)cc1` (stereo unspecified), 11%. Take `C[C@@H](C(N)=O)c1ccc(OS(=O)(=O)C(F)(F)F)cc1`: the inhibition at 0.01 µM in assay [1] worked out at 60%; in assay [2], 58%. As to `CC(C(=O)O)c1cccc(C(C)(O)c2ccccc2)c1` (stereo unspecified), the inhibition at 0.01 µM in assay [1] was determined as 0%. In the case of `CC(C(=O)O)c1ccc(NS(=O)(=O)C(F)(F)F)cc1` (stereo unspecified), the inhibition at 0.01 µM in assay [1] amounted to 10%. With `CC(=O)c1cccc([C@@H](C)C(=O)O)c1`, the inhibition at 0.01 µM in assay [1] worked out at 5%. For `C[C@@H](C(=O)NS(=O)(=O)c1ccccc1)c1ccc(OS(=O)(=O)C(F)(F)F)cc1`, the inhibition at 0.01 µM turned out to be 43% in assay [1] and 8% in assay [2]. Take `C[C@@H](C(=O)Nc1ccccn1)c1ccc(OS(=O)(=O)C(F)(F)F)cc1`: the inhibition at 0.01 µM in assay [1] is 48%; in assay [2] it was 50%. As for `C[C@@H](C(=O)Nc1nccs1)c1ccc(OS(=O)(=O)C(F)(F)F)cc1`, the inhibition at 0.01 µM in assay [1] was determined as 57%; in assay [2] it was 56%. For `CC(C(=O)O)c1ccc(N2CCCC2=O)cc1` (stereo unspecified), in assay [1], the inhibition at 0.01 µM turned out to be 10%. Consider `CC(C(=O)O)c1ccc(CC2CCCCC2)cc1` (stereo unspecified), for which the inhibition at 0.01 µM in assay [1] came out at 2%; in assay [2], 39%. For `CC(C(=O)O)c1ccc(-c2ccccc2)cc1` (stereo unspecified), the inhibition at 0.01 µM in assay [1] worked out at 0%. Turning to `CC(C)C(=O)c1cccc(C(C)C(=O)O)c1` (stereo unspecified), in assay [1], the inhibition at 0.01 µM came out at 20%.

Regarding `CC(C(=O)O)c1ccc(C(C)(C)C)cc1` (stereo unspecified), the inhibition at 0.01 µM in assay [1] was 6%. In the case of `CC(C)S(=O)(=O)NC(=O)[C@H](C)c1ccc(OS(=O)(=O)C(F)(F)F)cc1`, the inhibition at 0.01 µM in assay [1] is 60%; in assay [2], 15%. Consider `CCc1ccccc1S(=O)(=O)Nc1ccc(C(C)C(=O)O)cc1` (stereo unspecified), for which the inhibition at 0.01 µM is 47% in assay [1] and 80% in assay [2].

As to `CC(C)=Cc1ccc(C(C)C(=O)O)cc1` (stereo unspecified), the inhibition at 0.01 µM in assay [1] was determined as 14%. Consider `CCC(=O)Oc1ccc(C(C)C(=O)O)cc1` (stereo unspecified), for which, in assay [1], the inhibition at 0.01 µM was -6%. Regarding `C[C@@H](C(=O)Nc1ccccc1)c1ccc(OS(=O)(=O)C(F)(F)F)cc1`, in assay [1], the inhibition at 0.01 µM is 10%.

For `CCC(=O)c1cccc(C(C)C(=O)O)c1` (stereo unspecified), the inhibition at 0.01 µM in assay [1] was 1%. `CC(C(=O)O)c1ccc(CC2CCC2)cc1` (stereo unspecified): the inhibition at 0.01 µM in assay [1] was 55%; in assay [2], 59%.

For the compound `CONC(=O)[C@H](C)c1ccc(OS(=O)(=O)C(F)(F)F)cc1`, the values for the inhibition at 0.01 µM in assay [1] and in assay [2] were 60% and 40%, respectively. On to `CC(C)c1cccc(C(C)C(=O)O)c1` (stereo unspecified), for which the inhibition at 0.01 µM in assay [1] worked out at 62%; in assay [2], 55%. For `CC(C(=O)O)c1ccc(OS(=O)(=O)C(C)C)cc1` (stereo unspecified), the results for the inhibition at 0.01 µM in assay [1] and in assay [2] were 49% and 46%, respectively. Turning to `CC(C(=O)O)c1cccc(C(=O)c2ncco2)c1` (stereo unspecified), the inhibition at 0.01 µM in assay [1] worked out at 26%.

Take `CC(C(=O)O)c1ccc(NC(=O)c2ccccc2)cc1` (stereo unspecified): in assay [1], the inhibition at 0.01 µM was found to be 8%. For `CC(C(=O)O)c1cccc(C(=O)c2cccs2)c1` (stereo unspecified), the inhibition at 0.01 µM came to 51% in assay [1] and 50% in assay [2]. Take `CC(C(=O)O)c1ccc(OS(=O)(=O)c2ccccc2)cc1` (stereo unspecified): the inhibition at 0.01 µM in assay [1] turned out to be 55%; in assay [2], 54%. Turning to `CC(C(=O)O)c1cccc(C(=O)c2ccco2)c1` (stereo unspecified), the inhibition at 0.01 µM in assay [1] is -3%. For `CC(C(=O)O)c1ccc(OS(=O)(=O)C(F)(F)F)cc1` (stereo unspecified), the inhibition at 0.01 µM in assay [1] and in assay [2] was 57% each time. On to `CC(C(=O)O)c1ccc(OC(=O)c2ccccc2)cc1` (stereo unspecified), for which the inhibition at 0.01 µM in assay [1] was found to be 32%. As for `CC(C(=O)O)c1cccc(C(=O)C2CCCCC2)c1` (stereo unspecified), the inhibition at 0.01 µM in assay [1] came out at 5%; in assay [2] it was 4%.

With `CCCCc1cccc(C(C)C(=O)O)c1` (stereo unspecified), the inhibition at 0.01 µM in assay [1] worked out at 3%. In the case of `CC(C(=O)O)c1ccc(NS(C)(=O)=O)cc1` (stereo unspecified), the inhibition at 0.01 µM in assay [1] is -8%. With `CC(C(=O)O)c1cccc(Oc2ccccc2)c1` (stereo unspecified) [FENOPROFEN], the inhibition at 0.01 µM in assay [1] was -17%. For the compound `CC(C(=O)O)c1ccc(CC2CCCC2)cc1` (stereo unspecified), the inhibition at 0.01 µM in assay [1] came out at 10%; in assay [2], 40%.
